According to ChEMBL document CHEMBL1131624, “Inhibitors of acyl-CoA:cholesterol O-acyltransferase. 2. Identification and structure-activity relationships of a novel series of N-alkyl-N-(heteroaryl-substituted benzyl)-N'-arylureas” (J Med Chem, 1998):
Calls of active or inactive are those of the source. The rule behind the calls is not given here.

Tests used:
[1] = molecular target: O-acyltransferase (Oryctolagus cuniculus, UniProt G1SFD9); test: In vitro inhibitory activity against Acyl coenzyme A:cholesterol acyltransferase (ACAT) in rabbit intestinal microsomes; parameters: species or system Intestine
O-acyltransferase, sequence (G1SFD9 1-524): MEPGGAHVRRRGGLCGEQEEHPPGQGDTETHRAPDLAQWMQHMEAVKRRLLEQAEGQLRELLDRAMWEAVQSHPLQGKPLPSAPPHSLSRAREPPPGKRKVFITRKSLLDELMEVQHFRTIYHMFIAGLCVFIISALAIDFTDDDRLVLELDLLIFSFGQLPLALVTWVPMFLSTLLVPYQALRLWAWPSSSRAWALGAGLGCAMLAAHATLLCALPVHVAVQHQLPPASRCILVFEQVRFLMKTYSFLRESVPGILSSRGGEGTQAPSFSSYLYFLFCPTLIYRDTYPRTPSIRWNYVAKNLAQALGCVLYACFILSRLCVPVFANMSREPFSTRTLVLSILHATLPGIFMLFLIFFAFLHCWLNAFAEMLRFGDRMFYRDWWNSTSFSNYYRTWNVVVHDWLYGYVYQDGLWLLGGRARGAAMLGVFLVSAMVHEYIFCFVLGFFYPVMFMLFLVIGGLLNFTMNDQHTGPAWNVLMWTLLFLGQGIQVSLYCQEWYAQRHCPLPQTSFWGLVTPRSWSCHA
Summary of the method: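 Enzyme source was mucosal microsomes from small intestine of cholesterol-fed rabbits, incubated with [1-¹⁴C]oleoyl-CoA (Heider method, minor modifications).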

[2] = tested on: Rattus norvegicus; test: Compound was evaluated for percent reduction in total cholesterol level at >1 mg/kg; inactive; format: functional, organism-based
Summary of the method: (§1)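 Cholesterol-fed rats given compound orally as a dietary admixture in a cholesterol-enriched diet. Plasma total cholesterol compared with control and reported as percent reduction at the dose, or as ED50, the dose reducing plasma total cholesterol by 50% of the control value.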

[3] = molecular target: T1, Sterol O-acyltransferase, Soat (Rattus norvegicus) (UniProt Q7TQM4+O70536); test: Effective dose to reduce plasma total cholesterol level by 50% of the control value in cholesterol fed rats; format: functional; summary of the method: as §1
[4] = tested on: Rattus norvegicus; test: Compound was evaluated for percent reduction in total cholesterol level at >0.32 mg/kg; format: functional; summary of the method: as §1
[5] = tested on: Rattus norvegicus; test: Compound was evaluated for percent reduction in total cholesterol level at >0.32 mg/kg; Inactive; format: functional, organism-based; summary of the method: as §1
[6] = species: Rattus norvegicus; test: Effective dose to reduce plasma total cholesterol level by 50% of the control in cholesterol fed rats; format: functional; summary of the method: as §1
[7] = molecular target: T1, Sterol O-acyltransferase, Soat (Rattus norvegicus); test: Percentage reduction in total cholesterol level at <1 mg/kg; format: functional, organism-based; summary of the method: as §1
[8] = tested on: Rattus norvegicus; test: Compound was evaluated for percent reduction in total cholesterol level at >0.1 mg/kg; Inactive; format: functional, organism-based; summary of the method: as §1
[9] = tested on: Rattus norvegicus; test: Effective dose to reduce plasma total cholesterol level by 50% of the control in cholesterol fed rats when administered by gavage in PEG400 as a vehicle; format: functional; settings: po
Summary of the method: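 Rats on a cholesterol diet were dosed orally by gavage with compound in PEG400 vehicle. Plasma total cholesterol measured. ED50 is the dose reducing it by 50% of the control value.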

[10] = species: Mus musculus; test: Compound tested for inhibitory activity of foam cell formation in mouse peritoneal macrophages; format: functional
Summary of the method: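 Mouse peritoneal macrophages from nonstimulated mice, lavaged with PBS, plated 2 × 10⁶ cells/mL, adhered 2 h, then 18 h in 10% FBS-DMEM. Incubated 4 h at 37 °C with 0.2 mmol/L [1-¹⁴C]oleate–BSA, 30 µg/mL acetylated human LDL and compound (0.1% DMSO). Lipids extracted, TLC-separated, and cholesteryl [¹⁴C]oleate counted. Cell protein also measured. IC50 in nM.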

| SMILES | IC50 [1] | ED50 [3] | further results |
| --- | --- | --- | --- |
| Cc1cc(C)c(NC(=O)N(Cc2ccc(-c3nnc(C)o3)cc2)C2CCCCCC2)c(C)c1 | 27 nM | > 0.32 mg/kg | Reduction [4]: 37% |
| Cc1cc(C)c(NC(=O)N(Cc2ccc(-c3ccn(C)n3)cc2)C2CCCCCC2)c(C)c1 | 44 nM | < 1 mg/kg | Reduction [5]: inactive; ED50 [6]: > 0.32 mg/kg; Reduction [7]: 88% |
| CSc1cc(C)nc(SC)c1NC(=O)N(Cc1ccccc1)Cc1ccc(-c2ccn(C)n2)cc1 | 29 nM | > 0.32 mg/kg | Reduction [8]: inactive |
| O=C(Nc1c(F)cc(F)cc1F)N(Cc1cccc(-c2cc[nH]n2)c1)C1CCCCCC1 | 22 nM | 0.062 mg/kg | ED50 [9]: 0.79 mg/kg; IC50 [10]: 580 nM |
| CSc1cc(C)nc(SC)c1NC(=O)N(Cc1cccc(-c2cc[nH]n2)c1)C1CCCCCC1 | 260 nM | > 0.32 mg/kg | Reduction [4]: 24% |

Further compounds by falling IC50 [1], results first:

| IC50 [1] | ED50 [3] | SMILES | further results |
| --- | --- | --- | --- |
| 750 nM | > 1 mg/kg | Cc1cc(C)c(NC(=O)N(Cc2c[nH]c(-c3ccccc3)n2)C2CCCCCC2)c(C)c1 | Reduction [2]: inactive |
| 24 nM |  | Cc1cc(C)c(NC(=O)N(Cc2ccc(-c3ccccc3)cc2)C2CCCCCC2)c(C)c1 | ED50 [6]: 0.29 mg/kg |
